Data published in ChEMBL document CHEMBL5506001 (J Med Chem, 2024).
≈ marks a conversion by molar mass, not a printed value. Calls of active or inactive are those of the source. No cut-off for these calls is given here.

Key:
Bos taurus [1] = species on record: Bos taurus; experiment: Activation of full-length myosin ATPase activity in bovine Cardiomyofibril in presence of CaCl2 and ATP by HTS assay; type: tissue-based
Outline: (§1)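 Calcium-stimulated ATPase activity of cardiac myofibrils (bovine), slow skeletal myofibrils (bovine masseter), fast skeletal myofibrils (rabbit) or chicken gizzard smooth muscle myosin; 10-point dose response up to 40 μM.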

Gallus gallus [2] = species on record: Gallus gallus; details: Gizzard
Bos taurus [3] = species on record: Bos taurus; experiment: Activation of full-length myosin ATPase activity in bovine slow skeletal myofibrils at 0.01 to 100 uM in presence of CaCl2 and ATP by HTS assay; type: tissue-based; details: dose 0.01-100 µM
Oryctolagus cuniculus [4] = species on record: Oryctolagus cuniculus; details: Fast skeletal myofibrils
[5] = Solubility of compound at pH 6.8 incubated for 12 hrs by HPLC analysis; type: physicochemical; details: buffer, pH 6.8, 12 h
Outline: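 Agitated 12 h at room temperature in pH 6.8 monopotassium phosphate JP2 buffer, filtered, quantified by HPLC against a standard.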

[6] = biological target: cGMP-inhibited 3',5'-cyclic phosphodiesterase 3A (Homo sapiens, UniProt Q14432); experiment: Inhibition of PDE3A (unknown origin) using cAMP as substrate preincubated for 20 mins followed by substrate addition measured after 30 mins by HTS assay
Outline: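 PDE3A preincubated with compound in 50 mM Tris, 5 mM MgCl₂, pH 7.5, for 20 min at room temperature. Then 0.2 µM cAMP substrate added for 30 min at room temperature, followed by a PDELight stop/detection mix.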

Bos taurus [7] = species on record: Bos taurus; experiment: Activation of Myosin S1 ATPase activity in bovine Cardiomyofibril at 40 uM in presence of bovine cardiac thin filament; type: tissue-based; details: filed as activator
Cardiac muscle cell [8] = experiment: Induction of Sprague-Dawley rat Cardiomyocyte contractility by measuring myocyte relaxation time at 10 uM incubated for 5 mins by imaging analysis; type: functional
Cardiac muscle cell [9] = experiment: Induction of Sprague-Dawley rat Cardiomyocyte contractility by measuring myocyte relaxation velocity at 10 uM incubated for 5 mins by imaging analysis; type: functional
Gallus gallus [10] = species on record: Gallus gallus; experiment: Activation of full-length myosin ATPase activity in chicken Gizzard at 0.01 to 40 uM in presence of CaCl2 and ATP by HTS assay; details: dose 0.01-40 µM
Oryctolagus cuniculus [11] = species on record: Oryctolagus cuniculus; experiment: Activation of Myosin S1 ATPase activity in rabbit fast skeletal myofibrils at 40 uM in presence of bovine cardiac thin filament; type: tissue-based; details: filed as activator
Bos taurus [12] = species on record: Bos taurus; experiment: Activation of full-length myosin ATPase activity in bovine Cardiomyofibril at 0.01 to 100 uM in presence of CaCl2 and ATP by HTS assay; type: tissue-based; details: dose 0.01-100 µM
Cardiac muscle cell [13] = experiment: Induction of Sprague-Dawley rat Cardiomyocyte contractility assessed as increase in myocyte fractional shortening at 10 uM incubated for 5 mins by imaging analysis; type: functional, cell-based
Cardiac muscle cell [14] = experiment: Induction of Sprague-Dawley rat Cardiomyocyte contractility assessed as increase in myocyte relaxation velocity at 10 uM incubated for 5 mins by imaging analysis relative to control; type: functional; set-up: scale not given: the % may be the effect or the level left
Cardiac muscle cell [15] = experiment: Induction of Sprague-Dawley rat Cardiomyocyte contractility assessed as increase in myocyte relaxation time at 10 uM incubated for 5 mins by imaging analysis relative to control; type: functional; set-up: scale not given: the % may be the effect or the level left
Bos taurus [16] = species on record: Bos taurus; experiment: Activation of full-length myosin ATPase activity in bovine slow skeletal myofibrils in presence of CaCl2 and ATP by HTS assay; type: tissue-based; details: filed as activator; outline: as §1
Oryctolagus cuniculus [17] = species on record: Oryctolagus cuniculus; experiment: Activation of full-length myosin ATPase activity in rabbit fast skeletal myofibrils at 0.01 to 40 uM in presence of CaCl2 and ATP by HTS assay; details: dose 0.01-40 µM
[18] = Plasma protein binding in rat assessed as unbound fraction at 5 uM incubated for 6 hrs by equilibrium dialysis based HPLC analysis; type: ADME, cell-free
Outline: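 Equilibrium dialysis: compound added at 5 μM to the buffer chamber, shaken against rat plasma for 6 h at 37 °C. Both chambers analysed by HPLC against standards; reported as % unbound.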

[19] = Clearance in Sprague-Dawley rat at 0.5 mg/kg,iv administered as bolus injection measured after 24 hrs by HPLC analysis; type: ADME, organism-based; details: in vivo
Outline: (§2)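 Male Sprague-Dawley rats given a single intravenous bolus; blood sampled from just before dosing to 24 h after; compound in blood or plasma measured by HPLC against a standard.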

[20] = Volume of distribution in Sprague-Dawley rat at 0.5 mg/kg,iv administered as bolus injection measured after 24 hrs by HPLC analysis; type: ADME, organism-based; details: in vivo; outline: as §2
[21] = Half life in Sprague-Dawley rat at 0.5 mg/kg,iv administered as bolus injection measured after 24 hrs by HPLC analysis; type: ADME, organism-based; details: in vivo; outline: as §2

cGMP-inhibited 3',5'-cyclic phosphodiesterase 3A, sequence (Q14432 whole entry): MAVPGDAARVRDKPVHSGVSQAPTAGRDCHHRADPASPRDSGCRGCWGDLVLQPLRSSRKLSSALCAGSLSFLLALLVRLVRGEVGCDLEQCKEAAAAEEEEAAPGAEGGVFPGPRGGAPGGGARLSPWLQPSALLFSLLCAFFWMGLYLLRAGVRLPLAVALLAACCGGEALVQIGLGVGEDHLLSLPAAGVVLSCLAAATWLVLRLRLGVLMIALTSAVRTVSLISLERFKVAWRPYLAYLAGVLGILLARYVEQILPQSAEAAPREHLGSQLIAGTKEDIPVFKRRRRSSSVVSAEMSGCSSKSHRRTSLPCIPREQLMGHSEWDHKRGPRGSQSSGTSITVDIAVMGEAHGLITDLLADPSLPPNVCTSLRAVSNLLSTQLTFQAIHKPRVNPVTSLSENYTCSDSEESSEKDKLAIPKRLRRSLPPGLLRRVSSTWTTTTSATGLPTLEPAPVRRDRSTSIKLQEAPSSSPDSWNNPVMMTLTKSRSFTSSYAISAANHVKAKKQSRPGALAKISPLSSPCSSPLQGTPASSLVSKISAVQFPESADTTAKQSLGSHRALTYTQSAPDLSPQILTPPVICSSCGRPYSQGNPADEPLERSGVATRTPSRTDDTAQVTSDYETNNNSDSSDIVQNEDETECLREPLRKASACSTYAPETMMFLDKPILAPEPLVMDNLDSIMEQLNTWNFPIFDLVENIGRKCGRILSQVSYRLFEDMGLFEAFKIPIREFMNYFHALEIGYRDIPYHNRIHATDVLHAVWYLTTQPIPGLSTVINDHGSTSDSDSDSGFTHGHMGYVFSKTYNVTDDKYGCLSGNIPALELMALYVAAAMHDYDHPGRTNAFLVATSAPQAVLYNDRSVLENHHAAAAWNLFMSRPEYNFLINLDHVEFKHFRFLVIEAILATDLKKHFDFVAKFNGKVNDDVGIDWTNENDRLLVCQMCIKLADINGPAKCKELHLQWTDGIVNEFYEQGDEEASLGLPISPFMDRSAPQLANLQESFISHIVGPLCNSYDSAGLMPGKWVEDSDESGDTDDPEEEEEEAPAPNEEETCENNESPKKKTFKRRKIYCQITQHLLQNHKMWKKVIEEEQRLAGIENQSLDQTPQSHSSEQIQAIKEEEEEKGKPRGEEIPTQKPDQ

O=c1[nH]c(=O)c2cc(S(=O)(=O)Nc3ccc(-c4ccccc4)cn3)ccc2[nH]1
EC40 (Bos taurus [1]; filed as activator): 18 µM

O=c1[nH]c(=O)c2cc(S(=O)(=O)Nc3ccc(N4CCCCCC4)cc3)ccc2[nH]1
EC40 (Gallus gallus [2]): > 39.2 µM | Activity (Bos taurus [3]): inactive | EC40 (Bos taurus [1]; filed as activator): 1.1 µM | EC40 (Oryctolagus cuniculus [4]): > 39.2 µM | solubility [5]: 2.3 µM (≈ 0.953 µg/mL) | IC50 [6]: 2.3 µM | Activity (Bos taurus [7]): Active | Time (Cardiac muscle cell [8]): 0.308 s | Activity (Cardiac muscle cell [9]): 55.4 um/s | Activity (Gallus gallus [10]): inactive | Activity (Oryctolagus cuniculus [11]): Active | Activity (Bos taurus [12]): inactive | Activity (Cardiac muscle cell [13]): Active | Activity (Cardiac muscle cell [14]): 23% | Activity (Cardiac muscle cell [15]): 30% | EC40 (Bos taurus [16]): 1.7 µM | Activity (Oryctolagus cuniculus [17]): inactive

CNc1cc2nc(C)[nH]c(=O)c2cc1S(=O)(=O)Nc1ccc(N2C[C@H](C)C[C@@H](C)C2)nc1
fraction unbound at 6 h, 5 µM [18]: 0.012 | EC40 (Bos taurus [1]; filed as activator): 1.4 µM | IC50 [6]: > 40 µM | clearance [19]: 3.3 mL/min/kg | Vd [20]: 1.8 L/kg | t1/2 [21]: 1.1 h

CN(c1ccc(-c2ccccc2)cc1)S(=O)(=O)c1ccc2[nH]c(=O)[nH]c(=O)c2c1
EC40 (Bos taurus [1]): > 39 µM

O=c1[nH]c(=O)c2cc(S(=O)(=O)Nc3cnc(-c4ccccc4)nc3)ccc2[nH]1
EC40 (Bos taurus [1]): > 39 µM

COc1cc2nc(C)[nH]c(=O)c2cc1S(=O)(=O)Nc1ccc(N2C[C@H](C)C[C@@H](C)C2)nc1
fraction unbound at 6 h, 5 µM [18]: 0.008 | EC40 (Bos taurus [1]; filed as activator): 0.7 µM | IC50 [6]: > 40 µM | clearance [19]: 0.1 mL/min/kg | t1/2 [21]: 2.3 h

Cn1c(=O)[nH]c(=O)c2cc(S(=O)(=O)Nc3ccc(-c4ccccc4)cc3)ccc21
EC40 (Bos taurus [1]; filed as activator): < 0.1 µM | IC50 [6]: 4.6 µM

Cc1nc2cc(OCCN3CCOCC3)c(S(=O)(=O)Nc3ccc(N4C[C@H](C)C[C@@H](C)C4)nc3)cc2c(=O)[nH]1
fraction unbound at 6 h, 5 µM [18]: 0.037 | EC40 (Bos taurus [1]; filed as activator): 0.7 µM | IC50 [6]: > 40 µM | clearance [19]: 7.1 mL/min/kg | Vd [20]: 3.8 L/kg | t1/2 [21]: 0.6 h

Cc1nc2ccc(S(=O)(=O)Nc3ccc(N4C[C@H](C)C[C@@H](C)C4)nc3)cc2c(=O)[nH]1
EC40 (Bos taurus [1]; filed as activator): 4.5 µM | IC50 [6]: > 40 µM

O=c1[nH]c(=O)c2cc(S(=O)(=O)Nc3ccccc3)ccc2[nH]1
EC40 (Bos taurus [1]): > 39 µM

O=c1[nH]c(=O)c2cc(S(=O)(=O)Nc3ccc(-c4ccccc4)cc3)ccc2[nH]1
EC40 (Gallus gallus [2]): > 39.2 µM | EC40 (Bos taurus [1]; filed as activator): < 0.1 µM | EC40 (Oryctolagus cuniculus [4]): > 39.2 µM | solubility [5]: 2.4 µM (≈ 0.944 µg/mL) | IC50 [6]: 4.6 µM | EC40 (Bos taurus [16]): < 0.1 µM

C[C@@H]1CCCN(c2ccc(NS(=O)(=O)c3ccc4c(c3)c(=O)[nH]c(=O)n4C)cn2)C1
EC40 (Bos taurus [1]; filed as activator): 4.3 µM

O=c1[nH]c2ccc(S(=O)(=O)Nc3ccc(-c4ccccc4)cc3)cc2[nH]1
EC40 (Bos taurus [1]; filed as activator): 5.5 µM | Activity (Bos taurus [7]): Active | Activity (Oryctolagus cuniculus [11]): Active

O=c1[nH]c(=O)c2cc(S(=O)(=O)Nc3ccc(-c4ccccc4)nc3)ccc2[nH]1
EC40 (Bos taurus [1]; filed as activator): 5.3 µM

C[C@H]1CCCN(c2ccc(NS(=O)(=O)c3ccc4c(c3)c(=O)[nH]c(=O)n4C)cn2)C1
EC40 (Bos taurus [1]): > 33 µM

C[C@@H]1C[C@H](C)CN(c2ccc(NS(=O)(=O)c3ccc4c(c3)c(=O)[nH]c(=O)n4C)cn2)C1
EC40 (Bos taurus [1]; filed as activator): 11.1 µM

C[C@@H]1C[C@@H](C)CN(c2ccc(NS(=O)(=O)c3ccc4c(c3)c(=O)[nH]c(=O)n4C)cn2)C1
EC40 (Bos taurus [1]; filed as activator): 0.5 µM

C[C@H]1C[C@H](C)CN(c2ccc(NS(=O)(=O)c3ccc4c(c3)c(=O)[nH]c(=O)n4C)cn2)C1
EC40 (Bos taurus [1]; filed as activator): 21.9 µM

Cn1c(=O)[nH]c(=O)c2cc(S(=O)(=O)Nc3ccc(N4CCCCC4)nc3)ccc21
EC40 (Bos taurus [1]): > 30 µM
